According to ChEMBL document CHEMBL1833814 (Bioorg Med Chem Lett, 2011):

Target: Fatty acid synthase (Homo sapiens, UniProt P49327)
Test: Inhibition of human FAS assessed as synthesis of long chain fatty acids from malonyl CoA after 60 mins by fluorescence assay
Procedure, shortened: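 FAS enzyme prepared from HeLa cells, in enzyme buffer (20 mM K phosphate, 1 mM EDTA, 1 mM DTT, 5% glycerol, pH 7.4). It was preincubated 60 min at 37 °C with compound (0.1% DMSO), 326 µM NADPH and 60 µM acetyl CoA in 100 mM K phosphate, 1 mM EDTA, 1 mM DTT, pH 7.0. The reaction was started with 200 µM malonyl CoA. NADPH consumption was read at 340 nm over 10 min, and the slope (Vmax) was taken.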

Chain of Fatty acid synthase (P49327 whole entry): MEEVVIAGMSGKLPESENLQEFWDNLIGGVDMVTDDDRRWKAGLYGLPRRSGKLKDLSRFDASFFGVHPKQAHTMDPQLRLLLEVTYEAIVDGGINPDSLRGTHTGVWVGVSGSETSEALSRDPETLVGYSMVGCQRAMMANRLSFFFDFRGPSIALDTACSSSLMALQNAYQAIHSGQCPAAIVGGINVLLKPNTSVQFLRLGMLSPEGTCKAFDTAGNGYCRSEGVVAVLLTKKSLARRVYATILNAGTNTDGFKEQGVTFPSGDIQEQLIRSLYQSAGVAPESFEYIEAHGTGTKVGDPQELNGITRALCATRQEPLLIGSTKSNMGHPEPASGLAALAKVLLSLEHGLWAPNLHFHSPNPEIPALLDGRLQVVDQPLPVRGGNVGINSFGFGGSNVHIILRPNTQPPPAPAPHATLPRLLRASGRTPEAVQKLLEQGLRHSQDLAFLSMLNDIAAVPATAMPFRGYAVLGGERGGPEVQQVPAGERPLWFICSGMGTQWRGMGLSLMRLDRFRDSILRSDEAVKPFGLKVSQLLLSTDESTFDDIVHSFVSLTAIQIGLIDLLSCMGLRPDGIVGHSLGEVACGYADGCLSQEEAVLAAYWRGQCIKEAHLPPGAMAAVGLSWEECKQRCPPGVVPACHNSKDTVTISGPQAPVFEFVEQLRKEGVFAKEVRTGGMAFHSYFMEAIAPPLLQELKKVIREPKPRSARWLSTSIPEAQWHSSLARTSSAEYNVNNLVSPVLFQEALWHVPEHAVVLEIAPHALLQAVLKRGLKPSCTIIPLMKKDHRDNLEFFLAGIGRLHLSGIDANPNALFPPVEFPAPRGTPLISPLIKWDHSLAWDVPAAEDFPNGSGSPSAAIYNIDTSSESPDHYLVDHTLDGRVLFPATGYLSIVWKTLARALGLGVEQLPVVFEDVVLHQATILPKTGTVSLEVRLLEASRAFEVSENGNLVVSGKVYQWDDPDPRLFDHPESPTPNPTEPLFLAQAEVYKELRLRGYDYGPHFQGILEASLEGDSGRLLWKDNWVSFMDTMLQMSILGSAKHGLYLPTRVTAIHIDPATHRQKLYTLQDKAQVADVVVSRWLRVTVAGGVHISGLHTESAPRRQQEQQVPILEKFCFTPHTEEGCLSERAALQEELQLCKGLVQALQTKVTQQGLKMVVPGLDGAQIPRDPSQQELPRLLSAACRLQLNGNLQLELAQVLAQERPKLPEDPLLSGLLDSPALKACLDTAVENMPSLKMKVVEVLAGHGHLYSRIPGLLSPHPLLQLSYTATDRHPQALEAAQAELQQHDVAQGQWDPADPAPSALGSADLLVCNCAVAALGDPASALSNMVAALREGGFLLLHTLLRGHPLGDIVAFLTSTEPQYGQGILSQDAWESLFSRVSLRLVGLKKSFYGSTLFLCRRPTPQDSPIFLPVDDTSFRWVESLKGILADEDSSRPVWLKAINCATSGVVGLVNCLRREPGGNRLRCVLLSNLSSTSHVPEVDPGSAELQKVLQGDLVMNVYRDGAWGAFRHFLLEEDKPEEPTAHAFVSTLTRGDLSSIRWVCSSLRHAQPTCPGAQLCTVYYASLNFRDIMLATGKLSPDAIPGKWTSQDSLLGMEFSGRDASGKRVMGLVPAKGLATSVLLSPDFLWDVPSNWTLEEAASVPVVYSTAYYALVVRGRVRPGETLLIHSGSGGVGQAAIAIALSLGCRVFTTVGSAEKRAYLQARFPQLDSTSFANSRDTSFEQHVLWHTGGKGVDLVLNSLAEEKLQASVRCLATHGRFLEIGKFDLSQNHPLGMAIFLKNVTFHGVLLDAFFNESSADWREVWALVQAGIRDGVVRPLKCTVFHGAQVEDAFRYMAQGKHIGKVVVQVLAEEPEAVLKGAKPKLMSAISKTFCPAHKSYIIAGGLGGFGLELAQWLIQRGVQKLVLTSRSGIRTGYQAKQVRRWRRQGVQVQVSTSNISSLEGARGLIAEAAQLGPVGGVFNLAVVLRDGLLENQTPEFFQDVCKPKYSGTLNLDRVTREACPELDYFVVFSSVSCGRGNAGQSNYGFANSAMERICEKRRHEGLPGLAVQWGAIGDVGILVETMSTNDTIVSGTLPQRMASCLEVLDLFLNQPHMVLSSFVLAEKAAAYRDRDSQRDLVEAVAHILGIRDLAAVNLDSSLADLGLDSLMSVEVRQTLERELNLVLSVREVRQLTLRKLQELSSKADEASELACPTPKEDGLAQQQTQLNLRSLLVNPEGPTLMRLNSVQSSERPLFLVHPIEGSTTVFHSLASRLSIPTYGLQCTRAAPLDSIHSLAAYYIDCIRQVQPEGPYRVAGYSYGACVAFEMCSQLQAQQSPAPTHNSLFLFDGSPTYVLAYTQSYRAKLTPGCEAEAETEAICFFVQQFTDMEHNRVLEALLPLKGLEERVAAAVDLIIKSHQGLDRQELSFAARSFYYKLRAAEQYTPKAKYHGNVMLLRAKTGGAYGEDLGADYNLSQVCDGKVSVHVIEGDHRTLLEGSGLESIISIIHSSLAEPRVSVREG

CC(=O)N[C@H]1CC[C@@H](C(=O)N(C)c2ccc(-c3ccccc3)cc2)C1
IC50: 480 nM

CC(C)C(=O)N[C@H]1CC[C@@H](C(=O)N(C)c2ccc(-c3ccccc3)cc2)C1
IC50: 420 nM

CCNC(=O)N[C@H]1CC[C@@H](C(=O)N(C)c2ccc(-c3ccccc3)cc2)C1
IC50: 1500 nM

CCC(=O)N[C@H]1CC[C@@H](C(=O)N(C)c2ccc(-c3ccccc3)cc2)C1
IC50: 300 nM

CN(C)CCCCCC(=O)N[C@H]1CC[C@@H](C(=O)N(C)c2ccc(-c3ccccc3)cc2)C1
IC50: 2000 nM

CC(=O)N[C@@H]1CC[C@H](C(=O)N(C)c2ccc(-c3ccccc3)cc2)C1
IC50: > 10000 nM

CCC(=O)N[C@H]1CC[C@@H](C(=O)N(C)c2ccc(-c3nc4ccccc4[nH]3)cc2)C1
IC50: 190 nM

CCC(=O)N[C@H]1CC[C@@H](C(=O)N(C)c2ccc(-c3nc4ccccc4n3C)cc2)C1
IC50: 310 nM

CCC(=O)N[C@H]1CC[C@@H](C(=O)N(C)c2ccc(-c3cn4ccccc4n3)cc2)C1
IC50: 290 nM

CC(=O)N[C@H]1CC[C@@H](C(=O)N(C)c2ccc(-c3nc4ccccc4[nH]3)cc2)C1
IC50: 1300 nM

CC(C)C(=O)N[C@H]1CC[C@@H](C(=O)N(C)c2ccc(-c3nc4ccccc4[nH]3)cc2)C1
IC50: 1500 nM

CCNC(=O)N[C@H]1CC[C@@H](C(=O)N(C)c2ccc(-c3nc4ccccc4[nH]3)cc2)C1
IC50: 400 nM
